Assay results taken from ChEMBL document CHEMBL1131472, “A1 adenosine receptor antagonists as ligands for positron emission tomography (PET) and single-photon emission tomography (SPET)” (J Med Chem, 1998).
Values joined by “and” are separate entries in the source; they are usually repeats but may differ in a detail not shown here. Identical values can stand only once.

Each molecule was assayed against T1, Adenosine receptor A1 (Bos taurus, UniProt P28190) (assay: Displacement of [3H]CPX from Adenosine A1 receptor of bovine brain cerebral cortex membranes).
T1 sequence (P28190 whole entry): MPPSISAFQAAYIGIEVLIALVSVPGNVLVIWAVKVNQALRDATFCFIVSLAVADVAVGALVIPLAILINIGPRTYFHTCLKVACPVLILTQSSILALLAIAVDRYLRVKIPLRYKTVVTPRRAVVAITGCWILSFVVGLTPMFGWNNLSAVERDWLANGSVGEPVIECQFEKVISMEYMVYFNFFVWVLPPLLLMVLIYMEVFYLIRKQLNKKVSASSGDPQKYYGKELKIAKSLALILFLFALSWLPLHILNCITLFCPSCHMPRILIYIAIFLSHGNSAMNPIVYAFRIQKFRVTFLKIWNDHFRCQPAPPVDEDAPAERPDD
Assay type: tissue-based
Procedure, shortened: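 Competition binding at room temperature in 50 mM Tris·HCl, 0.02% CHAPS, pH 7.4. Mixture held 0.2 nM [3H]CPX, 25 µg bovine cerebral cortex membranes and 0.2 U/mL adenosine deaminase. Membranes were added to start binding, and incubation was stopped after 2 h by glass-fibre filtration. Bound radioactivity was counted by liquid scintillation. Nonspecific binding was defined with 10 µM (R)-PIA. Ki came from nonlinear curve fitting as the geometric mean (95% confidence limits) of 3-5 experiments in duplicate.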
`CCCn1c(=O)n(COCC)c(=O)c2[nH]c(C3CCCC3)nc21` showed a Ki of 286 pM.
`CCCn1c(=O)c2[nH]c(C3CCCC3)nc2n(CC(C)F)c1=O` (stereo unspecified) gave a Ki of 94 pM.
Molecule `CCCn1c(=O)n(CCCF)c(=O)c2nc(C3CCCC3)[nH]c21` has a Ki of 216 pM.
In the case of `CCCn1c(=O)n(C)c(=O)c2[nH]c(C3CCCC3)nc21`, the Ki is reported as 526 pM.
Molecule `CCCn1c(=O)c2nc(C3CCCC3)[nH]c2n(CCCF)c1=O` has a Ki of 183 pM.
For `CCCn1c(=O)c2[nH]c(C3CCCC3)nc2n(CCC)c1=O` [1,3-DIPROPYL-8-CYCLOPENTYLXANTHINE [DPCPX]], the Ki was 155 pM and 170 pM.
Molecule `CCCn1c(=O)n(CC(C)F)c(=O)c2[nH]c(C3CCCC3)nc21` (stereo unspecified) has a Ki of 1230 pM.
Work on `CCCn1c(=O)c2nc(C3CCCC3)[nH]c2n(CCOC)c1=O` yielded a Ki of 493 pM.
Work on `CCCn1c(=O)[nH]c2nc(C3CCCC3)n(C)c2c1=O` yielded a Ki of 149000 pM.
`CCCn1c(=O)c2nc(C3CCCC3)[nH]c2n(C)c1=O` showed a Ki of 310 pM.
For `CCCn1c(=O)c2nc(C3CCCC3)[nH]c2n(C/C=C/I)c1=O`, the Ki was 237 pM.
